The source made the active and inactive calls. The calls are words filed in the database; no cut-off is given here.
Assays:
[1] = tested on: HCT-116; assay: Cytotoxicity against human HCT116 cells assessed as inhibition of cell proliferation after 24 hrs by WST-1 assay; format: functional, cell-based; conditions: HCT-116, 24 h
Outline: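 HCT116 cells from ATCC, grown in McCoy's 5A with 10% FBS, penicillin and streptomycin at 37 °C under 5% CO2. Plated at 1 × 10^4 cells per well with compound at 10 and 100 μM for 24 h. Viability read by WST-1. IC50 given as mean ± SD of five independent experiments.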

[2] = target: DNA polymerase beta (Rattus norvegicus) (UniProt P06766); assay: Inhibition of rat recombinant DNA polymerase beta expressed in Escherichia coli JMpbeta5 cells assessed as incorporation of [3H]dTTP into poly(dA)/oligo(dT)18 DNA-template primer at 100 uM after 60 mins
Outline: (§1)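 Single-concentration screen at 100 μM. Compound was dissolved in DMSO and sonicated 30 s. Enzyme (0.05 unit of calf thymus pol α or E. coli-expressed rat pol β) was preincubated 10 min at 0 °C in Tris-HCl pH 7.5/DTT/glycerol/EDTA. Reaction with poly(dA)/oligo(dT)18 and [3H]dTTP ran 60 min at 37 °C. Activity given as percent of no-inhibitor control.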

[3] = species on record: Bos taurus; assay: Inhibition of calf thymus DNA polymerase alpha assessed as incorporation of [3H]dTTP into poly(dA)/oligo(dT)18 DNA-template primer at 100 uM after 60 mins; outline: as §1
[4] = target: DNA polymerase beta (Rattus norvegicus, UniProt P06766); assay: (§2) Inhibition of rat recombinant DNA polymerase beta expressed in Escherichia coli JMpbeta5 cells assessed as incorporation of [3H]dTTP into poly(dA)/oligo(dT)18 DNA-template primer after 60 mins
Outline: (§3)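 Pol α from calf thymus, purified by immunoaffinity column. Rat pol β expressed in E. coli JMpβ5. Template-primer poly(dA)/oligo(dT)18 (A/T 2:1) with [3H]dTTP (43 Ci/mmol). Each enzyme (0.05 unit) was preincubated with compound for 10 min at 0 °C in 50 mM Tris-HCl pH 7.5 with 1 mM DTT, 50% glycerol and 0.1 mM EDTA. Reaction ran 60 min at 37 °C. Activity relative to no-inhibitor control; IC50 from dose-response curves.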

[5] = (§4) Inhibition of calf thymus DNA polymerase alpha assessed as incorporation of [3H]dTTP into poly(dA)/oligo(dT)18 DNA-template primer after 60 mins; design: species or system Bos taurus; outline: as §3
[6] = target: DNA polymerase beta (Rattus norvegicus) (UniProt P06766); assay: as §2; outline: as §3
[7] = species on record: Bos taurus; assay: as §4; outline: as §3

inhibition [2] | inhibition [3] | IC50 [4] [µM] | IC50 [5] [µM] | SMILES | IC50 [1] [µM] | inhibition [6] | inhibition [7]
Active | Active | > 100 | > 100 | CC1=CC[C@@H]2[C@H](C=C(C)[C@H]3[C@]4(C)OCC[C@@H](C)[C@H]4O[C@H](/C=C/C=C/C(=O)O)[C@@H](O)[C@@]23O)C1 | > 100 | – | –
Active | Active | > 100 | > 100 | C=C1[C@@H]([C@H](C)CC)O[C@H](/C=C/C=C/C(=O)O)[C@@H](O)[C@H]2[C@@H]3CC=C(C)C[C@H]3C=C(C)[C@@]12O | > 100 | – | –
Active | Active | 19.5 | 17.3 | C=C1[C@@H]2C(C)=C[C@@H]3CC(C)=CC[C@H]3[C@@H]2[C@H](O)[C@@H](/C=C/C=C/C(=O)O)O[C@@H]1[C@H](C)CC | 26.1 | Dose-dependent effect | Dose-dependent effect
Active | Active | > 100 | > 100 | CC[C@@H](C)[C@H]1O[C@H](/C=C/C=C/C(=O)O)[C@@H](O)[C@@]2(O)[C@@H]3CC=C(C)C[C@H]3C=C(C)[C@H]2[C@]1(C)O | > 100 | – | –
Active | Active | 37.9 | 47.2 | CC1=CC[C@H]2[C@@H]3[C@H](O)[C@@H](/C=C/C=C/C(=O)O)O[C@@H]4[C@H](C)CCO[C@@]4(C)[C@@H]3C(C)=C[C@@H]2C1 | 74.8 | – | –

SMILES | inhibition [2] | inhibition [3] | IC50 [4] [µM] | IC50 [5] [µM] | IC50 [1] [µM] | inhibition [6] | inhibition [7]
Cc1cn([C@H]2CC[C@@H](COP(=O)(O)OP(=O)(O)OP(=O)(O)O)O2)c(=O)[nH]c1=O | – | – | 30.8 | > 100 | > 100 | – | –
C[C@@]1(CO)[C@H](O)CC[C@@]2(C)[C@H]1CC[C@H]1C[C@@H]3C[C@@]12CC[C@]3(O)CO [APHIDICOLIN] | – | – | > 100 | 19.6 | 9 | – | –
CC[C@@H](C)[C@H]1O[C@]1(C)[C@@H]1C(C)=C[C@@H]2CC(C)=CC[C@H]2[C@@H]1/C=C/C=C/C=C/C(=O)O | Active | Active | 9.5 | 8.1 | 6.4 | Dose-dependent effect | Dose-dependent effect
